The text below walks through data of ChEMBL document CHEMBL4196197, “Irilone from Red Clover ( Trifolium pratense) Potentiates Progesterone Signaling” (J Nat Prod, 2018).

The source made the active and inactive calls. The calls are words filed in the database; no cut-off is given here.

Usually inhibition stands for how much of the control response was suppressed.

Series [1] concerns PEO1. The experiment in a line: Antiproliferative activity against human PEO1 cells at 25 to 50 uM after 5 days by SRB assay. The format is functional, cell-based. Summed up: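 SRB growth assay in PEO1 cells: 1,000 cells/well in steroid-free medium, day-0 plate TCA-fixed 2 h after seeding. Compound was given together with 100 nM progesterone for five days, then cells TCA-fixed, SRB-stained, dye solubilized in 10 mM Tris, absorbance at 505 nm. Day-5 values normalized to day 0; n≥3.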

In series [2] the target is T1, Progesterone receptor (Homo sapiens) (UniProt P06401).
T1 sequence (whole entry): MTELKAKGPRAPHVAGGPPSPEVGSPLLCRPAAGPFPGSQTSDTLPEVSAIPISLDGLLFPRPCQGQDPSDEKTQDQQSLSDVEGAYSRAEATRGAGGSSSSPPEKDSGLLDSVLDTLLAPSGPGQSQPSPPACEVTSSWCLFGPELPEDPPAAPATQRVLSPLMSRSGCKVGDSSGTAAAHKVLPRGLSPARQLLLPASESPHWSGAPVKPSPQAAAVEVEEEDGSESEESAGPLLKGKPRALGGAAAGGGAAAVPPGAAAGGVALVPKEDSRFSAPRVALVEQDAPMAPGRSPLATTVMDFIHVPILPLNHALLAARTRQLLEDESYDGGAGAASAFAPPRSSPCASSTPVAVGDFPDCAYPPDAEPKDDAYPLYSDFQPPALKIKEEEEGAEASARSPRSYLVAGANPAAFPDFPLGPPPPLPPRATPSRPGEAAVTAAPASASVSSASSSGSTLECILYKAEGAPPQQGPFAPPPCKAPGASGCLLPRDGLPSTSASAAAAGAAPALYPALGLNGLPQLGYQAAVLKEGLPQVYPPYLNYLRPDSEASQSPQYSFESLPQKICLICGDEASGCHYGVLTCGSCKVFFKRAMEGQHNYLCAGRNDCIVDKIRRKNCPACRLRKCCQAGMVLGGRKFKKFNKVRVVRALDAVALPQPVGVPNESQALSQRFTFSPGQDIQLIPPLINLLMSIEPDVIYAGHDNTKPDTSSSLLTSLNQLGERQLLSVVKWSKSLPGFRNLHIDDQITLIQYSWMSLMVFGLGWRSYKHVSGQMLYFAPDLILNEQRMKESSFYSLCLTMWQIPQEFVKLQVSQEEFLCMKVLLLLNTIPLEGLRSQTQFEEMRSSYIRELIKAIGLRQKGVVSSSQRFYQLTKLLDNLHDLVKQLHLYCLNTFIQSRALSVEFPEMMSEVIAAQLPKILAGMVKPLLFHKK
The experiment in a line: Agonist activity at PR-b (unknown origin) expressed in Ishikawa cells assessed as increase in progesterone-induced PRE activity at 25 uM after 24 hrs by luciferase reporter gene based luminescence assay relative to control. The format is cell-based. Summed up:
(§1)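 PRE/Luc transactivation in Ishikawa cells stably expressing PR-B under CMV, seeded 40,000/well in steroid-free phenol red-free medium with charcoal-stripped FBS. Next day co-transfected with PRE/Luc and CMV-β-galactosidase. Compounds were given together with 100 nM progesterone for 24 h. Luciferase, averaged over the first six RLU reads, normalized to β-gal and then to control; n≥3.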
Background: Reporter assays use an easily measured gene product as a stand-in for the process of interest.

Series [3] deals with PEO1. In words: Antiproliferative activity against human PEO1 cells at 1 to 50 uM after 5 days by SRB assay. The format is functional, cell-based. An outline of the steps: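 PEO1 cells (RPMI, 10% FBS, glutamine, pyruvate) seeded at 1,000/well in steroid-free medium, one plate fixed at 2 h as day 0. Compounds at 1–50 μM, alone without progesterone, for 5 days. Fixed with 20% TCA at 4 °C, stained with 0.4% SRB in 1% acetic acid, dissolved in 10 mM Tris, A505. Day 5 normalized to day 0; n≥3.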

The target in series [4] is T1, Progesterone receptor (Homo sapiens). In words: Agonist activity at PR-b (unknown origin) expressed in Ishikawa cells assessed as increase in PRE activity at 50 uM after 24 hrs by luciferase reporter gene based luminescence assay (reference value: 25.7). The format is cell-based. Summed up:
(§2)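 Ishikawa cells stably expressing CMV-driven PR-B, kept in phenol red-free DMEM/F12 with 5% charcoal-stripped FBS plus G418/hygromycin. Seeded 40,000/well in steroid-free medium. Next day transfected with PRE/Luc plus CMV-β-galactosidase (LT1). Compounds were added without progesterone for 24 h, then lysed and frozen at −80 °C. Luciferase (mean of first six RLU reads) normalized to β-gal, then to DMSO control, n≥3.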

For series [5] the target is unchanged. The experiment in a line: Agonist activity at PR-b (unknown origin) expressed in Ishikawa cells assessed as increase in progesterone-induced PRE activity at 50 uM after 24 hrs by luciferase reporter gene based luminescence assay relative to control. The format is cell-based. Summed up: as §1
The target in a further series is T2, Progesterone receptor (Homo sapiens, UniProt P06401).
T2 sequence (P06401 whole entry): T1 sequence (whole entry)
In words: Induction of PR-b degradation in human Ishikawa cells up to 50 uM after 24 hrs by Western blot analysis. The format is cell-based. An outline of the steps:
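Ishikawa PR-B cells in steroid-free medium treated with 0, 25 or 50 μM for 24 h. RIPA lysates with protease/phosphatase inhibitors, 25 μg protein by SDS-PAGE onto nitrocellulose. Blocked in 5% milk, probed overnight with anti-PR (H-190, 1:500) and β-actin (1:1000), anti-rabbit secondary, chemiluminescent detection.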
A general note: In western blotting, separated proteins are transferred to a membrane and probed.

Series [6] has as its target T1, Progesterone receptor (Homo sapiens). The experiment in a line: Agonist activity at PR-b (unknown origin) expressed in Ishikawa cells assessed as increase in PRE activity at 1 to 50 uM after 24 hrs in absence of progesterone by luciferase reporter gene based luminescence assay. The format is cell-based. Summed up: as §2
The subject of series [7] is PEO1. The experiment in a line: Antiproliferative activity against human PEO1 cells at 0.001 to 10 uM after 5 days by SRB assay. The format is functional, cell-based. Summed up: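 PEO1 cells kept in RPMI with 2 mM glutamine, 2 mM sodium pyruvate and 10% FBS; seeded at 1,000 cells/well in steroid-free medium. A day-0 plate was fixed with 20% TCA 2 h after seeding; the second plate was treated for 5 days, then fixed. SRB stain (0.4% in 1% acetic acid), dissolved in 10 mM Tris, A505; day 5 normalized to day 0; n≥3.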
(In SRB staining, fixed cells bind dye roughly in proportion to their protein.)

In series [8] the target is T1, Progesterone receptor (Homo sapiens). In words: Antagonist activity at PR-b (unknown origin) expressed in Ishikawa cells assessed as inhibition of progesterone-induced PRE activity at 50 uM after 24 hrs by luciferase reporter gene based luminescence assay. The format is cell-based. An outline of the steps:
as §1

Series [9] shares this target. In words: Agonist activity at PR-b (unknown origin) expressed in Ishikawa cells assessed as increase in progesterone-induced PRE activity at 1 uM after 24 hrs by luciferase reporter gene based luminescence assay. The format is cell-based. Summed up: as §1
Series [10] shares this target. The experiment in a line: Antagonist activity at PR-b (unknown origin) expressed in Ishikawa cells assessed as inhibition of progesterone-induced PRE activity at >= 25 uM after 24 hrs by luciferase reporter gene based luminescence assay. The format is cell-based. An outline of the steps:
as §1

The target is the same in series [11]. The experiment in a line: Agonist activity at PR-b (unknown origin) expressed in Ishikawa cells assessed as increase in PRE activity at 1 uM after 24 hrs in absence of progesterone by luciferase reporter gene based luminescence assay. The format is cell-based. An outline of the steps:
as §2

Series [12] shares this target. In words: Antagonist activity at PR-b (unknown origin) expressed in Ishikawa cells assessed as inhibition of basal PRE activity at 50 uM after 24 hrs in absence of progesterone by luciferase reporter gene based luminescence assay. The format is cell-based. Summed up: as §2
Series [13] has the same target. The experiment in a line: Antagonist activity at PR-b (unknown origin) expressed in Ishikawa cells assessed as inhibition of basal PRE activity at 25 to 50 uM after 24 hrs in absence of progesterone by luciferase reporter gene based luminescence assay. The format is cell-based. Summed up:
as §2

With `O=c1c(-c2ccc(O)cc2)coc2cc3c(c(O)c12)OCO3`, in the series on PEO1 [1], the result was Active. Also, the Activity was 138% in [2], 151% in [5] and “Not Active” on Progesterone receptor. For the same compound, the outcome (in the series on PEO1 [3]; in [6]) was inactive. In addition, the fold change (FC) in series [4] came out at 48.4.
For the compound `CC(=O)[C@H]1CC[C@H]2[C@@H]3CCC4=CC(=O)CC[C@]4(C)[C@H]3CC[C@]12C`, the outcome with PEO1 [7] was inactive.
For `COc1ccc(-c2coc3cc(O)cc(O)c3c2=O)cc1` [BIOCHANIN], the inhibition in series [8] is more than 90%. Also, the outcome in [9] was Active. For the same compound, the inhibition entry in series [10] and in [12] was “Active” throughout. Also, the Activity result was “Not Active” at Progesterone receptor and 55% in series [11].
`COc1ccc(-c2coc3cc(O)ccc3c2=O)cc1` [FORMONONETIN]: the inhibition in series [8] is more than 90%. For the same compound, the Activity is 57% in series [9] and “Not Active” at Progesterone receptor. Also, the inhibition result in series [10] and in series [12] was “Active” each time.
For `COc1cc(O)c2c(=O)c(-c3ccc(O)cc3)coc2c1` [PRUNETIN], the inhibition in series [8] was more than 90%. The inhibition result in [13] and in [10] was “Active” throughout. For the same compound, the Activity result on Progesterone receptor is “Not Active”.
